In ChEMBL document CHEMBL3098054, “The synthesis of novel taxoids for oral administration” (Bioorg Med Chem, 2014):

Columns and labels:
NCI-H460 = assay: Cytotoxicity against human NCI-H460 cells at 1 uM after 72 hrs by MTT assay; assay type: functional; conditions: NCI-H460, 72 h, read-out: GI
Method in brief: (§1)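 Cells plated at 2000–5000/well, attached overnight at 37 °C. DMSO stocks (100 mM) serially diluted in medium to a final 1 µM, tested in duplicate wells. Exposure 72 h at 37 °C, 5% CO₂. MTT (5 mg/mL, 10 µL) added for 4 h. Lysis in 10% SDS / 5% isopropanol / 0.012 N HCl, then OD read at 580–680 nm.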

HL-60 = assay: Cytotoxicity against human HL60 cells at 1 uM after 72 hrs by MTT assay; assay type: functional; conditions: HL-60, 72 h, read-out: GI; method in brief: as §1
HeLa = assay: Cytotoxicity against human HeLa cells at 1 uM after 72 hrs by MTT assay; assay type: functional; conditions: read-out: GI; method in brief: as §1
Caco-2 [1] = assay: (§2) Efflux ratio of apparent permeability from basolateral to apical side over apical to basolateral side in human Caco2 cells at 10 uM after 90 mins by LC-MS/MS analysis; assay type: ADME, cell-based; conditions: caco-2, 1.5 h, 10 µM
Method in brief: (§3)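 Caco-2 cells cultured 21 days on 24-well inserts, TEER >250 Ω·cm². Monolayers pre-incubated in HBSS pH 7.4 at 37 °C. Compound added to the donor side at 10 µM, 37 °C, 5% CO₂, 90 min, in the A-to-B and B-to-A directions. Donor and receiver levels measured by LC-MS/MS. Papp calculated from receiver amount, membrane area 0.7 cm², time and initial donor concentration. Efflux ratio = B–A/A–B.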

Caco-2 [2] = assay: (§4) Apparent permeability from apical to basolateral side in human Caco2 cells at 10 uM after 90 mins by LC-MS/MS analysis; assay type: ADME, cell-based; conditions: caco-2, 1.5 h, 10 µM
A2780 = assay: Cytotoxicity against human A2780 cells at 1 uM after 72 hrs by MTT assay; assay type: functional; conditions: A2780, 72 h, read-out: GI; method in brief: as §1
[3] = Apparent permeability from apical to basolateral side in wild-type MDCK cells at 5 uM after 90 mins; assay type: ADME, cell-based, Canis lupus familiaris; conditions: dog
Method in brief: (§5)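 MDCK-MDR1 monolayers grown on polycarbonate filter Transwells, confluent 5 days after seeding, TEER >1000 Ω·cm² before use. MDCK-WT cells plated at 5.0 × 10⁴ cells/well and used after 6 days at TEER >200 Ω·cm². Transport run at 37 °C in HBSS pH 7.4 for 90 min, in both directions. Lucifer yellow permeability and TEER change served as monolayer integrity checks. Efflux ratio = Papp(B–A)/Papp(A–B).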

MDR1 [4] = assay: Apparent permeability from basolateral to apical side in MDCK cells expressing MDR1 at 5 uM after 90 mins; assay type: ADME, cell-based, Canis lupus familiaris; conditions: dog; method in brief: as §5
MCF7 [5] = assay: Cytotoxicity against human MCF7 cells at 1 uM after 72 hrs by MTT assay; assay type: functional; conditions: MCF7, 72 h, read-out: GI; method in brief: as §1
MCF7 [6] = assay: Cytotoxicity against human MCF7 cells after 72 hrs by MTT assay; assay type: functional, cell-based; conditions: MCF7, 72 h
Method in brief: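 MCF-7 cells exposed to compound for 72 h and read by MTT. At least six replicate wells per assay, run on three separate occasions. IC₅₀ given as mean with standard deviation.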

A-375 = assay: Cytotoxicity against human A375 cells at 1 uM after 72 hrs by MTT assay; assay type: functional; conditions: A-375, 72 h, read-out: GI
Method in brief: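 Cells plated at 2000–5000/well, attached overnight at 37 °C. DMSO stocks (100 mM) serially diluted in medium to a final 1 µM, tested in duplicate wells. MTT (5 mg/mL, 10 µL) added for 4 h. Lysis in 10% SDS / 5% isopropanol / 0.012 N HCl, then OD read at 580–680 nm.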

[7] = target: ATP-dependent translocase ABCB1 (Homo sapiens, UniProt P08183); assay: Inhibition of MDR1 (unknown origin) expressed in MDCK cells at 10 uM after 90 mins; assay type: ADME, cell-based; conditions: 1.5 h
ATP-dependent translocase ABCB1, sequence (P08183 whole entry): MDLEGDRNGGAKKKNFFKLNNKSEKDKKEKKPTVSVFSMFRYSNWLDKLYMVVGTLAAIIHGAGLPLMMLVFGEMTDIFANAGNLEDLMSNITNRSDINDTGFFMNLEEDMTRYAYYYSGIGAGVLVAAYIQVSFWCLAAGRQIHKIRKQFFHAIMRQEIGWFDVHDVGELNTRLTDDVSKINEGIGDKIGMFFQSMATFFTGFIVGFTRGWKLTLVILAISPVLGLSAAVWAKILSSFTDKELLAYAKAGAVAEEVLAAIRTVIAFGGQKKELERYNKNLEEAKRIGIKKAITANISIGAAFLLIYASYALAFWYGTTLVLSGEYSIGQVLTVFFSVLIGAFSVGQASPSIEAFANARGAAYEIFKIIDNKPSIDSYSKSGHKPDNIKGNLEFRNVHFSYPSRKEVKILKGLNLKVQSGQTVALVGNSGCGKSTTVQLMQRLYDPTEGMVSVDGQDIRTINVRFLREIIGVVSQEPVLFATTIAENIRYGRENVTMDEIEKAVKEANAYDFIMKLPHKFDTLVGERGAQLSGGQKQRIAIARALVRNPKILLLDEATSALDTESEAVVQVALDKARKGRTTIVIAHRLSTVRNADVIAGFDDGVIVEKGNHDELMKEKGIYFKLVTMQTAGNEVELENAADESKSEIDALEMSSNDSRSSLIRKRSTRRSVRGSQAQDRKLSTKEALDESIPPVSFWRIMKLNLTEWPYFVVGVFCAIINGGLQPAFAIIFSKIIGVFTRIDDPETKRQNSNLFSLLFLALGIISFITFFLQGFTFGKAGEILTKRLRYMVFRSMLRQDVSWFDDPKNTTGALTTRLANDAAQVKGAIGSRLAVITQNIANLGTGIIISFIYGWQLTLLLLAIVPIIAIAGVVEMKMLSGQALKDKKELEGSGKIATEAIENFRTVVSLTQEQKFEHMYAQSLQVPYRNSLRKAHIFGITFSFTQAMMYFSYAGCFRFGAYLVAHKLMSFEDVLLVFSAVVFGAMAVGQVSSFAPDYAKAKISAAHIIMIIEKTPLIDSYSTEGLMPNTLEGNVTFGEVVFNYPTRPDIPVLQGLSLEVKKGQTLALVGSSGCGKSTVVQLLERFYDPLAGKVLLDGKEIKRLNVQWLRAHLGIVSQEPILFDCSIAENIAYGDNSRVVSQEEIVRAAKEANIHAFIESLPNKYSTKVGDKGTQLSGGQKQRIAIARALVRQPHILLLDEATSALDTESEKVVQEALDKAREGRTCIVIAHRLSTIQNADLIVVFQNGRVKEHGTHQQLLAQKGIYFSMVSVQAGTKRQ
Method in brief: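 P-gp inhibition measured as digoxin bidirectional transport across MDCK-MDR1 monolayers at 37 °C in HBSS pH 7.4, with test compound present at 10 µM. Read-out is the change in digoxin efflux ratio, Papp(B–A)/Papp(A–B).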

HT-29 = assay: Cytotoxicity against human HT-29 cells at 1 uM after 72 hrs by MTT assay; assay type: functional; conditions: HT-29, 72 h, read-out: GI; method in brief: as §1
[8] = Efflux ratio of apparent permeability from basolateral to apical side over apical to basolateral side in wild-type MDCK cells at 5 uM after 90 mins; assay type: ADME, cell-based, Canis lupus familiaris; conditions: dog; method in brief: as §5
DU-145 = assay: Cytotoxicity against human DU145 cells at 1 uM after 72 hrs by MTT assay; assay type: functional; conditions: DU-145, 72 h, read-out: GI; method in brief: as §1
MDR1 [9] = assay: Efflux ratio of apparent permeability from basolateral to apical side over apical to basolateral side in MDCK cells expressing MDR1 at 5 uM after 90 mins; assay type: ADME, cell-based, Canis lupus familiaris; conditions: dog; method in brief: as §5
[10] = Apparent permeability from basolateral to apical side in wild-type MDCK cells at 5 uM after 90 mins; assay type: ADME, cell-based, Canis lupus familiaris; conditions: dog; method in brief: as §5
MDR1 [11] = assay: Apparent permeability from apical to basolateral side in MDCK cells expressing MDR1 at 5 uM after 90 mins; assay type: ADME, cell-based, Canis lupus familiaris; conditions: dog; method in brief: as §5
Caco-2 [12] = assay: (§6) Apparent permeability from basolateral to apical side in human Caco2 cells at 10 uM after 90 mins by LC-MS/MS analysis; assay type: ADME, cell-based; conditions: caco-2, 1.5 h, 10 µM
[13] = as §2; assay type: ADME, cell-based, Caco-2; conditions: Caco-2; method in brief: as §3
[14] = as §4; assay type: ADME, cell-based, Caco-2; conditions: Caco-2
[15] = as §6; assay type: ADME, cell-based, Caco-2; conditions: Caco-2

| Structure (SMILES) | inhibition of growth at 1 µM (HeLa) [%] | Ratio (Caco-2 [1]) | Papp (Caco-2 [2]) [×10⁻⁶ cm/s] | Papp A→B at 1.5 h, 5 µM [3] [×10⁻⁶ cm/s] | Papp B→A at 1.5 h, 5 µM (MDR1 [4]) [×10⁻⁶ cm/s] | IC50 (MCF7 [6]) [nM] | inhibition (INH) [7] | efflux ratio at 1.5 h, 5 µM [8] | efflux ratio at 1.5 h, 5 µM (MDR1 [9]) | Papp B→A at 1.5 h, 5 µM [10] [×10⁻⁶ cm/s] | Papp A→B at 1.5 h, 5 µM (MDR1 [11]) [×10⁻⁶ cm/s] | Papp (Caco-2 [12]) [×10⁻⁶ cm/s] | efflux ratio at 1.5 h, 10 µM [13] | Papp A→B at 1.5 h, 10 µM [14] [×10⁻⁶ cm/s] | Papp B→A at 1.5 h, 10 µM [15] [×10⁻⁶ cm/s] | other results |
| --- | --- | --- | --- | --- | --- | --- | --- | --- | --- | --- | --- | --- | --- | --- | --- | --- |
| CO[C@H]1C(=O)[C@]2(C)[C@@H](OC(=O)N(C)C)C[C@H]3OC[C@@]3(OC(C)=O)[C@H]2[C@H](OC(=O)c2ccccc2)[C@]2(O)C[C@H](OC(=O)[C@H](O)[C@@H](NC(=O)OC(C)(C)C)c3ccccc3)C(C)=C1C2(C)C | 103 | 1.73 | 10.6 | 1.39 | 5.26 | 9.63 | Active | 2.28 | 10.1 | 3.17 | 0.52 | 26 |  |  |  | inhibition of growth at 1 µM (NCI-H460): 86.6%; inhibition of growth at 1 µM (HL-60): 97.8%; inhibition of growth at 1 µM (A2780): 95.8%; inhibition of growth at 1 µM (MCF7 [5]): 102%; inhibition of growth at 1 µM (A-375): 90.4%; inhibition of growth at 1 µM (HT-29): 89.8%; inhibition of growth at 1 µM (DU-145): 87.5% |
| CO[C@H]1C[C@H]2OC[C@@]2(OC(C)=O)[C@H]2[C@H](OC(=O)c3ccccc3)[C@]34OC(=O)O[C@H]3[C@H](OC(=O)[C@H](O)[C@@H](NC(=O)OC(C)(C)C)c3ccccc3)C(C)=C([C@@H](OC(=O)N(C)C)C(=O)[C@]12C)C4(C)C |  |  |  | 1.4 | 6.38 | 7.93 | Active | 2.13 | 10.1 | 2.99 | 0.63 |  | 2.04 | 16.4 | 33.5 |  |
| CC(=O)O[C@H]1C(=O)[C@@]2(C)[C@H]([C@H](OC(=O)c3ccccc3)[C@]3(O)C[C@H](OC(=O)[C@H](O)[C@@H](NC(=O)c4ccccc4)c4ccccc4)C(C)=C1C3(C)C)[C@]1(OC(C)=O)CO[C@@H]1C[C@@H]2O [PACLITAXEL] |  |  |  | 0.09 | 44.1 | 7.05 | Not Active | 344 | 334 | 29.8 | 0.13 |  | 34.4 | 0.97 | 33.4 |  |
| CO[C@H]1C(=O)[C@]2(C)[C@@H](OC(=O)N(C)C)C[C@H]3OC[C@@]3(OC(C)=O)[C@H]2[C@H](OC(=O)c2ccccc2)[C@]2(O)C[C@H](OC(=O)[C@H](O)[C@H](CC(C)C)NC(=O)OC(C)(C)C)C(C)=C1C2(C)C | 102 | 1.59 | 10.7 |  |  | 13.3 |  |  |  |  |  | 30.9 |  |  |  |  |
